Experimental data of several laboratories.
Compare with care: the assays were run in different laboratories. Converted amounts (≈) assume the structure as drawn.

Cc1c(NN=C(C#N)C2=NC(=O)CS2)c(=O)n(-c2ccccc2)n1C
inhibition zone (Klebsiella pneumoniae; microbial growth, well diffusion; 100000 µg/mL): 25 mm

COc1c2c(cc3c1OCO3)[C@]13C=C[C@H](OC)C[C@@H]1[N@](C2)C[C@H]3OC(=O)c1ccc2ccccc2c1
IC50 (A2780; cell growth or viability, WST-1): > 10 µM

O=C(N/N=C1\C(=O)N(Cc2ccccc2)c2ccc(Cl)cc21)c1cc2ccccc2[nH]1
inhibition (HT-29; cell growth or viability; 30 µM): 94.3%

CC(C)CCCCCCCCCCCCCCc1cc(O)cc(O)c1
IC50 (Klebsiella pneumoniae; microbial growth; ATCC29665): > 200 µM

C1CCNCC1
activity vs control (Cryptosporidium parvum; parasite growth, imaging; HCT-8; 1 mM, 24 h, intracellular): 104%

COC(=O)c1cc(-c2cccc(NC(=O)Nc3c(C)cccc3C)c2)on1
MIC (Klebsiella pneumoniae; microbial growth, broth dilution; BAA1705): > 64 µg/mL

O=C(N/N=C1\C(=O)N(Cc2ccc(Cl)cc2)c2ccccc21)c1cc2ccccc2[nH]1
IC50 (HT-29; cell growth or viability): 2.64 µM

CCOC(=O)c1nnn(-c2cccc(NC(=O)Nc3ccc(Cl)c(Cl)c3)c2)c1C
MIC (Klebsiella pneumoniae; microbial growth, broth dilution; BAA1705): > 64 µg/mL

O=C(N/N=C1\C(=O)N(Cc2ccccc2)c2ccccc21)c1cc2ccccc2[nH]1
IC50 (HT-29; cell growth or viability): 6.19 µM

CO[C@H]1/C=C/O[C@@]2(C)Oc3c(C)c(O)c4c(O)c(c(/C=N/N5CCN(C)CC5)c(O)c4c3C2=O)NC(=O)/C(C)=C\C=C\[C@H](C)[C@H](O)[C@@H](C)[C@@H](O)[C@@H](C)[C@H](OC(C)=O)[C@@H]1C
MIC (Mycobacterium tuberculosis variant bovis BCG; microbial growth; BCG; 7 days): 0.1 µg/mL (≈ 0.122 µM)

COC(=O)c1cc(-c2cccc(NC(=O)Nc3ccc(Cl)cc3Cl)c2)on1
MIC (Klebsiella pneumoniae; microbial growth, broth dilution; BAA1705): > 64 µg/mL

Cc1ccc(CN2C(=O)/C(=N\NC(=O)c3cc4ccccc4[nH]3)c3ccccc32)cc1
inhibition (HT-29; cell growth or viability; 30 µM): 91.1%

C[C@H]1COc2c(N3CCN(C)CC3)c(F)cc3c(=O)c(C(=O)O)cn1c23
MIC (Klebsiella pneumoniae; microbial growth, broth dilution; BAA1705): 64 µg/mL (≈ 177 µM)

COc1c2ccoc2cc2oc(=O)ccc12
IC50 (RD; cell growth or viability, WST-1; 48 h): 31.8 µM

COC(=O)c1cc(-c2cccc(NC(=S)NC3CCCCC3)c2)on1
MIC (Klebsiella pneumoniae; microbial growth, broth dilution; BAA1705): > 64 µg/mL

N#Cc1ccc(CN2C(=O)/C(=N\NC(=O)c3cc4ccccc4[nH]3)c3ccccc32)cc1
IC50 (HT-29; cell growth or viability): 8.11 µM

CCOC(=O)c1cc(-c2cccc(NC(=O)Nc3ccc(Cl)c(Cl)c3)c2)on1
MIC (Klebsiella pneumoniae; microbial growth, broth dilution; BAA1705): > 64 µg/mL

O=C(N/N=C1\C(=O)N(Cc2ccccc2)c2ccc(Br)cc21)c1cc2ccccc2[nH]1
inhibition (HT-29; cell growth or viability; 30 µM): 94.7%

CC(C)CCCCCCCCCCCCc1cc(O)cc(O)c1
IC50 (Klebsiella pneumoniae; microbial growth; ATCC29665): > 200 µM

COc1ccc2c(c1)/C(=N/NC(=O)c1cc3ccccc3[nH]1)C(=O)N2Cc1ccccc1
inhibition (HT-29; cell growth or viability; 30 µM): 94%

N#CCc1c[nH]c2ccccc12
EC50 (Cryptosporidium parvum; parasite growth; HCT-8; 24 h, intracellular): 546 µM

COC(=O)c1cc(-c2cccc(NC(=O)Nc3ccc(C)c(Cl)c3)c2)on1
MIC (Klebsiella pneumoniae; microbial growth, broth dilution; BAA1705): > 64 µg/mL

CC(C)C(C)CCCCCCCCCCCc1cc(O)cc(O)c1 (centres unmarked)
IC50 (Streptococcus pneumoniae; microbial growth): 47.5 µM
